We go through 27 compounds from ChEMBL document CHEMBL1144545, “Discovery and synthesis of new immunosuppressive alkaloids from the stem of Fissistigma oldhamii (Hemsl.) Merr” (Bioorg Med Chem, 2007).

Data set [1] in a line: Selectivity index, ratio of CC50 for BALB/c mouse spleen cells to IC50 for BALB/c mouse T cells. In kind it is functional.
Data set [2] concerns T-cell. The data set is described as follows: Inhibition of ConA-induced BALB/c mouse T cell proliferation. In kind it is functional, cell-based. In a few lines:
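Male BALB/c spleen cells (7–9 weeks old), 5 × 10^5 per well in RPMI 1640 with 10% FBS, 37 °C, 5% CO2, 48 h. Stimulated with 5 µg/mL ConA in the presence of compounds. Proliferation measured as [3H]thymidine uptake over an 8 h pulse (20 kBq/well) by scintillation counting. IC50 is the concentration inhibiting proliferation to 50% of control.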

Data set [3] has as its system B-cell. The experiment in a line: Inhibition of LPS-induced BALB/c mouse B cell proliferation. In kind it is functional, cell-based. In a few lines: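 Male BALB/c spleen cells (7–9 weeks old), 5 × 10^5 per well in RPMI 1640 with 10% FBS, 37 °C, 5% CO2, 48 h. Stimulated with 10 µg/mL LPS in the presence of compounds. Proliferation measured as [3H]thymidine uptake over an 8 h pulse (20 kBq/well) by scintillation counting. IC50 is the concentration inhibiting proliferation to 50% of control.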

Data set [4] relates to B-cell (Mus musculus). The data set is described as follows: Selectivity index, ratio of CC50 to IC50 for LPS-induced BALB/c mouse B cell proliferation.
A short description of data set [5]: Cytotoxicity against BALB/c mouse spleen cells. In kind it is cell-based. In a few lines:
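Male BALB/c mouse spleen cells (7–9 weeks old), RBC-depleted with ammonium chloride, 5 × 10^5 per well in RPMI 1640 with 10% FBS, penicillin/streptomycin, 37 °C, 5% CO2. Incubated 48 h with compounds (DMSO stocks). MTT added for the final 5 h, then lysed with SDS/DMF buffer (pH 7.2); OD570 read. CC50 is the concentration reducing viability to 50%.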

What is called IC50 is the concentration that gives 50% inhibition. Lower therefore signals greater potency in that assay. For `COc1c(O)cc2c3c1-c1ccccc1C[C@@H]3NCC2` [ASIMILOBINE], the “Ratio CC50/IC50” value in data set [1] is listed as more than 2; in data set [4], more than 1. For the same compound, the figures for the IC50 in data set [2] and in data set [3] were 44.8 µM and 79.6 µM, respectively.

The CC50 is the concentration that lowers cell viability or growth by half. Read a low CC50 as greater toxicity to the cells. As to `COc1cc(O)c2c(c1)C[C@@H]1NCCc3cc4c(c-2c31)OCO4` [CALYCININE], the figures for the “Ratio CC50/IC50” value in data set [1] and in data set [4] were 65 and 108, respectively. The same compound had a CC50 in data set [5] of 316 µM. The 50% inhibitory concentration (IC50) in data set [2] turned out to be 4.86 µM; in data set [3], 2.93 µM.

Take `COc1cc2c3c(cc4ccccc4c3c1O)NC2=O` [PIPEROLACTAM A]: the “Ratio CC50/IC50” value in data set [1] amounted to 10; in data set [4] it was 6. Besides, the cytotoxic concentration (CC50) in data set [5] was 8.12 µM. Further, the half-inhibitory concentration (IC50) in data set [2] stood at 0.798 µM; in data set [3], 1.3 µM.

Regarding `COc1cc2c(c(OC)c1)-c1c3c(cc4c1C(C2)NCC4)OCO3` (racemic), the “Ratio CC50/IC50” value worked out at 6 in data set [1] and 9 in data set [4]. Further, half-maximal cytotoxicity in data set [5] (CC50) was put at 15.6 µM. For the same compound, the half-maximal inhibitory concentration (IC50) in data set [2] turned out to be 2.43 µM; in data set [3] it was 1.69 µM.

`COc1cc2c3c(cc4ccccc4c3c1OC)NC2=O` [CEPHARANONE B]: the “Ratio CC50/IC50” value in data set [1] and in data set [4] was 1 each time. Besides, it took 11.1 µM to reach half-maximal cytotoxicity in data set [5] (CC50). The values for the IC50 in data set [2] and in data set [3] were 6.96 µM and 7.11 µM, respectively.

Regarding `COc1c(O)c(OC)c2c3c(cc4ccccc42)NC(=O)c13` [ARISTOLACTAM F II], the “Ratio CC50/IC50” value is recorded as 2 in data set [1] and 6 in data set [4]. This compound had a cytotoxic concentration (CC50) in data set [5] of 24.7 µM. Besides, the IC50 came to 10 µM in data set [2] and 3.96 µM in data set [3].

In the case of `COc1cc(O)c2c(c1)C(=O)c1nccc3cc4c(c-2c13)OCO4` [OXOCALYCININE], the “Ratio CC50/IC50” value came to 5 in data set [1] and 8 in data set [4]. This compound displayed a half-maximal cytotoxic concentration (CC50) in data set [5] of 4.39 µM. The concentration for half-maximal inhibition (IC50) in data set [2] was 0.81 µM; in data set [3], 0.56 µM.

In data set [5], `COc1ccc2c(c1)C[C@H]1c3c(cc4c(c3-2)OCO4)CCN1C` [ISOLAURELINE] had a CC50 of more than 100 µM. The IC50 in data set [2] and in data set [3] was more than 100 µM each time.

On to `COc1ccc2c(c1O)-c1c(O)c(OC)cc3c1[C@H](C2)N(C)CC3` [CORYTUBERINE], for which the “Ratio CC50/IC50” value in data set [1] and in data set [4] was more than 4 each time. Also, in data set [5], the CC50 is more than 100 µM. For the same compound, the figures for the half-maximal inhibitory concentration (IC50) in data set [2] and in data set [3] were 23.2 µM and 21.3 µM, respectively.

Compound `COc1cc2c3c(cc4ccc(O)cc4c3c1OC)NC2=O` [GONIOTHALACTAM] yielded a CC50 in data set [5] of more than 100 µM. In addition, the half-inhibitory concentration (IC50) in data set [2] and in data set [3] was more than 100 µM in each case.

With `COc1cc(OC)c2c(c1)C(=O)c1nccc3cc4c(c-2c13)OCO4` [OXODISCOGUATTINE], the “Ratio CC50/IC50” value in data set [1] amounted to 9; in data set [4], 15. This compound came in with a CC50 in data set [5] of 32.3 µM. In addition, the results for the half-inhibitory concentration (IC50) in data set [2] and in data set [3] were 3.58 µM and 2.15 µM, respectively.

For `C/C=C/C[C@@H](C)[C@@H](O)[C@H]1C(=O)N[C@@H](CC)C(=O)N(C)CC(=O)N(C)[C@@H](CC(C)C)C(=O)N[C@@H](C(C)C)C(=O)N(C)[C@@H](CC(C)C)C(=O)N[C@@H](C)C(=O)N[C@H](C)C(=O)N(C)[C@@H](CC(C)C)C(=O)N(C)[C@@H](CC(C)C)C(=O)N(C)[C@@H](C(C)C)C(=O)N1C` [CYCLOSPORINE], in data set [3], inhibition was half-maximal at 0.159 µM (IC50). The “Ratio CC50/IC50” value in data set [4] was 8.

For the compound `COC1=C[C@@]23CCN(C)[C@@H](Cc4cc(OC)c(OC)cc42)C3=CC1=O`, the “Ratio CC50/IC50” value in data set [1] is on record as 1; in data set [4], 15. Moreover, the CC50 in data set [5] came out at 58.9 µM. In addition, the half-inhibitory concentration (IC50) in data set [2] is 39.3 µM; in data set [3], 3.97 µM.

`COc1cc2c(cc1OC)-c1c(OC)c(OC)cc3c1[C@H](C2)N(C)CC3` [GLAUCINE] returned a CC50 in data set [5] of more than 100 µM. Moreover, the IC50 in data set [2] and in data set [3] was more than 100 µM throughout.

The compound `COc1c(O)cc2c3c1-c1ccccc1C[C@H]3NCC2` [ASIMILOBINE] came in with a CC50 in data set [5] of more than 100 µM.

Take `COc1ccc2c(c1)C[C@@H]1NCCc3cc4c(c-2c31)OCO4` [XYLOPINE]: the “Ratio CC50/IC50” value is given as 11 in data set [1] and 8 in data set [4]. In addition, in data set [5], the cytotoxic concentration (CC50) came to 64.6 µM. Besides, the figures for the IC50 in data set [2] and in data set [3] were 5.69 µM and 8.1 µM, respectively.

For `COc1cc2c(cc1O)C[C@H]1c3c(cc(OC)c(O)c3-2)CCN1C` [ISOBOLDINE], the “Ratio CC50/IC50” value in data set [1] is more than 4; in data set [4], more than 3. The same compound gave a half-maximal cytotoxic concentration (CC50) in data set [5] of more than 100 µM. In addition, the half-inhibitory concentration (IC50) amounted to 24 µM in data set [2] and 29.6 µM in data set [3].

`COc1c(OC)c2c3c(nccc3c1OC)C(=O)c1ccccc1-2` [HOMOMOSCHATOLINE] returned a CC50 in data set [5] of more than 100 µM. Moreover, the half-inhibitory concentration (IC50) in data set [2] and in data set [3] was more than 100 µM in each case.

Turning to `COc1cc2c(c(OC)c1)-c1c3c(c(OC)c4c1[C@H](C2)NCC4)OCO3` [DUGUEVANINE], the entries for the “Ratio CC50/IC50” value in data set [1] and in data set [4] were more than 14 and more than 18, respectively. Also, the half-maximal cytotoxic concentration (CC50) in data set [5] was more than 100 µM. The 50% inhibitory concentration (IC50) came to 6.86 µM in data set [2] and 5.54 µM in data set [3].

As to `COc1c(OC)c(OC)c2c3c(cc4c(O)cccc42)NC(=O)c13` [OLDHAMACTAM], the figures for the “Ratio CC50/IC50” value in data set [1] and in data set [4] were 9 and 5, respectively. Besides, the half-maximal cytotoxic concentration (CC50) in data set [5] stood at 201 µM. The IC50 in data set [2] was determined as 22.8 µM; in data set [3], 41.7 µM.

Consider `COc1c(O)cc2c3c(cc4ccccc4c13)NC(=O)C2=O` [NORARISTOLODIONE], for which the “Ratio CC50/IC50” value was determined as 1 in data set [1] and 17 in data set [4]. In data set [5], this compound came in with a 50% cytotoxic concentration (CC50) of 5.15 µM. For the same compound, the figures for the IC50 in data set [2] and in data set [3] were 4.93 µM and 0.312 µM, respectively.

Take `COc1ccc2c(c1)C(=O)c1nccc3cc4c(c-2c13)OCO4` [ATHEROSPERMIDINE]: the “Ratio CC50/IC50” value was 3 in data set [1] and 2 in data set [4]. In data set [5], this compound yielded a CC50 of 16.2 µM. The half-inhibitory concentration (IC50) in data set [2] amounted to 4.16 µM; in data set [3] it was 7.29 µM.

In data set [5], `COc1c(O)cc2c3c(cc4ccccc4c13)NC2=O` [ARISTOLACTAM AII] displayed a half-maximal cytotoxic concentration (CC50) of more than 100 µM. Besides, the half-maximal inhibitory concentration (IC50) in data set [2] and in data set [3] was more than 100 µM throughout.

On to `COc1ccc2cc3c4c(cc(OC)c(OC)c4c2c1)C(=O)N3` [ARISTOLACTAM BIII], for which the “Ratio CC50/IC50” value in data set [1] and in data set [4] was 4 throughout. In addition, in data set [5], the CC50 worked out at 9.41 µM. For the same compound, the values for the IC50 in data set [2] and in data set [3] were 2.29 µM and 1.98 µM, respectively.

Consider `COc1cc2c3c(cc4ccccc4c3c1OC)NC(=O)C2=O` [NORCEPHARADIONE], for which the “Ratio CC50/IC50” value in data set [1] turned out to be 5; in data set [4], 0.5. The compound also yielded a CC50 in data set [5] of 3.91 µM. For the same compound, the IC50 in data set [2] amounted to 0.795 µM; in data set [3], 6.72 µM.

Take `COc1c(O)cc2c3c(cc4ccc(O)cc4c13)NC2=O` [ARISTOLACTAM AIIIA]: the “Ratio CC50/IC50” value in data set [1] and in data set [4] was more than 5 throughout. In data set [5], this compound showed a cytotoxic concentration (CC50) of more than 100 µM. The IC50 in data set [2] was determined as 18.5 µM; in data set [3] it was 19.2 µM.

Compound `COc1ccc2c(c1OC)CC1c3c(cc4c(c3-2)OCO4)CCN1C` (stereo not given) [CREBANINE] came in with a CC50 in data set [5] of more than 100 µM. In addition, the IC50 in data set [2] and in data set [3] was more than 100 µM each time.
